Assay results from ChEMBL document CHEMBL1128248, “C-9 and N-substituted analogs of cis-(3aR)-(-)-2,3,3a,4,5,9b-hexahydro-3- propyl-1H-benz[e]indole-9-carboxamide: 5-HT1A receptor agonists with various degrees of metabolic stability” (J Med Chem, 1995).
Activity calls are given as the source filed them. The rule behind the calls is not given here.

Key:
D(2) dopamine receptor = D(2) dopamine receptor (Rattus norvegicus, UniProt P61169); assay: Displacement of [3H]U-86170 from Dopamine receptor D2
Summary of the method: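 Competition binding at cloned D2 receptors expressed in CHO-K1 cells, using the agonist [3H]U86170 (62 Ci/mmol, 2 nM) against 11 dilutions of test compound. IC50 was fitted to a one-site model by nonlinear least squares. Ki was obtained with the Cheng–Prusoff equation.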

[1] = target: T1, 5-hydroxytryptamine receptor 1A (Rattus norvegicus, UniProt P19327); assay: In vitro displacement of radioactively labeled ligand [3H]8-OH-DPAT from 5-hydroxytryptamine 1A receptor site in CHO cells; format: cell-based
T1 sequence (P19327 whole entry): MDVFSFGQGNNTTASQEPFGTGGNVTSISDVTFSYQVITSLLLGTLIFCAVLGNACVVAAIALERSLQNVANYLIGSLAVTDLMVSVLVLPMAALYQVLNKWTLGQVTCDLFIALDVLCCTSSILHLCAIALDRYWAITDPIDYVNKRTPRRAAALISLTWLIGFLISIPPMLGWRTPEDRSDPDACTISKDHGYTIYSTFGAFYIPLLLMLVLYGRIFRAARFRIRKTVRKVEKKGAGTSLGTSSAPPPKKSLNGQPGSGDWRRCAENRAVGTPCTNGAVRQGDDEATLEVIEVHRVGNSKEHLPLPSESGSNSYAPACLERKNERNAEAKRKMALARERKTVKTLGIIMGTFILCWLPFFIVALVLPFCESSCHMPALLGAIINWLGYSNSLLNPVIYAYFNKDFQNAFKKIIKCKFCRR

Rattus norvegicus [2] = assay: In vivo effects on DA (dopamine) synthesis in corps striatum was reported after subcutaneous administration to reserpinized rats; inactive at a dose of 12.5; format: functional, organism-based
Summary of the method: (§1)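 Male Sprague–Dawley rats (200–300 g) given reserpine 5 mg/kg sc 18 h before; compounds sc in neck region, 5 mL/kg. DOPA accumulation in striatum or cortex measured by HPLC with electrochemical detection.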

Rattus norvegicus [3] = assay: in vivo effects on DA (dopamine) synthesis in cortex was reported after subcutaneous administration to reserpinized rats; inactive at a dose of 12.5; format: functional, organism-based; summary of the method: as §1
Rattus norvegicus [4] = species on record: Rattus norvegicus; assay: (§2) In vitro metabolic stability of the test compound was evaluated after incubation in the presence of freshly isolated rat hepatocytes; format: functional, Hepatocyte; design: reference not given here
Summary of the method: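 Rat hepatocytes were isolated by modified collagenase perfusion and incubated as suspensions (5 million cells/mL) with each compound at three concentrations. Parent loss was followed by HPLC. Initial rates gave apparent Vmax and Km by direct linear plot, with CLint = Vmax/Km. Stability is expressed relative to a reference compound incubated at the same time.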

Rattus norvegicus [5] = assay: (§3) 5-HTP accumulation in limbic system was determined in vivo; format: functional
Summary of the method: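 Male Sprague–Dawley rats (200–300 g) pretreated with reserpine 5 mg/kg sc 18 h beforehand; test drug given sc in neck, 5 mL/kg, neutral pH. 5-HTP in limbic system measured by HPLC with electrochemical detection.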

Rattus norvegicus [6] = assay: uM/kg); format: ADME, organism-based; details: in vivo
Summary of the method: (§4)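 Male Sprague–Dawley rats got reserpine 5 mg/kg sc in the neck 18 h before testing. Compound was given sc in the neck (5 mL/kg), and rats were placed singly in photocell motility meters. Accumulated counts were recorded over 30 min, mean ± SEM, n = 4, with Student's t test against reserpinized controls. Testing ran 9 a.m.–1 p.m.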

Rattus norvegicus [7] = assay: postsynaptic effects was assessed by the increase in the locomotor activity (reversal of reserpine induced hypokinesia) during a 30 min period after subcutaneous administration using photocell motility meters at the dose of 10(micro M/kg); format: ADME, organism-based; details: in vivo, sc, 0.5 h; summary of the method: as §4
Rattus norvegicus [8] = assay: in vivo effects on DA (dopamine) synthesis in cortex was reported after subcutaneous administration to reserpinized rats; inactive at a dose of 50; format: functional, organism-based; summary of the method: as §1
Rattus norvegicus [9] = assay: In vivo effects on DA (dopamine) synthesis in corps striatum was reported after subcutaneous administration to reserpinized rats; inactive at a dose of 50; format: functional, organism-based; summary of the method: as §1
Rattus norvegicus [10] = assay: as §3; format: functional; remark: listed apart in the source
Summary of the method: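 Male Sprague–Dawley rats (200–300 g), pretreated with reserpine 5 mg/kg sc 18 h before. Test drug given sc. 5-HTP measured in limbic brain tissue by HPLC with electrochemical detection. Dose–response curves were built from four to six dose levels (n = 4) for each substance and brain area. ED50 reported in μmol/kg sc.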

Rattus norvegicus [11] = species on record: Rattus norvegicus; assay: In vitro metabolic stability of the test compound was evaluated after incubation in the presence of freshly isolated rat hepatocytes; Metabolic stability NT = not tested; format: functional, Hepatocyte
Summary of the method: (§5)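 Rat hepatocytes were prepared by a modified collagenase perfusion method. Each compound was incubated at three concentrations in suspension at 5 million cells/mL. Initial rates were analysed by direct linear plot to give apparent Vmax and Km, and CLint = Vmax/Km. Rates were measured by HPLC and expressed relative to a reference compound incubated at the same time.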

Rattus norvegicus [12] = assay: postsynaptic effect was assessed by the increase in the locomotor activity (reversal of reserpine induced hypokinesia) during a 30 min period after subcutaneous administration using photocell motility meters at the dose of 3.1 uM/kg; format: ADME, organism-based; details: in vivo, sc, 0.5 h
Summary of the method: (§6)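 Reserpine 5 mg/kg sc was given 18 h before testing to male Sprague–Dawley rats. Test drug was given sc in the neck, and rats were placed singly in photocell motility meters. Accumulated counts were recorded over 30 min (mean, n = 4), with gross behaviour observed throughout. Student's t test was applied.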

Rattus norvegicus [13] = assay: in vivo effects on DA (dopamine) synthesis in cortex was reported after subcutaneous administration to reserpinized rats; inactive at a dose of 3.1; format: functional, organism-based
Rattus norvegicus [14] = assay: In vivo effects on DA (dopamine) synthesis in corps striatum was reported after subcutaneous administration to reserpinized rats; inactive at a dose of 3.1; format: functional, organism-based
Rattus norvegicus [15] = species on record: Rattus norvegicus; assay: as §2; format: ADME, Hepatocyte; summary of the method: as §5
Rattus norvegicus [16] = assay: In vivo effects on DA (dopamine) synthesis in corps striatum was reported after subcutaneous administration to reserpinized rats; inactive at a dose of 2.1; format: functional, organism-based
Rattus norvegicus [17] = assay: in vivo effects on DA (dopamine) synthesis in cortex was reported after subcutaneous administration to reserpinized rats; inactive at a dose of 2.1; format: functional, organism-based
Rattus norvegicus [18] = assay: postsynaptic effects was assessed by the increase in the locomotor activity (reversal of reserpine induced hypokinesia) during a 30 min period after subcutaneous administration using photocell motility meters at the dose of 0.8(micr oM/kg); format: ADME, organism-based; details: in vivo, sc, 0.5 h; summary of the method: as §6
Rattus norvegicus [19] = assay: postsynaptic effects was assessed by the increase in the locomotor activity (reversal of reserpine induced hypokinesia) during a 30 min period after subcutaneous administration using photocell motility meters at the dose of 12.5(mic roM/kg); format: ADME, organism-based; details: in vivo, sc, 0.5 h; summary of the method: as §6
Rattus norvegicus [20] = assay: In vivo effects on DA (dopamine) synthesis in corps striatum was reported after subcutaneous administration to reserpinized rats; inactive at a dose of 100; format: functional, organism-based
Rattus norvegicus [21] = assay: in vivo effects on DA (dopamine) synthesis in cortex was reported after subcutaneous administration to reserpinized rats; inactive at a dose of 100; format: functional, organism-based
Rattus norvegicus [22] = assay: postsynaptic effects was assessed by the increase in the locomotor activity (reversal of reserpine induced hypokinesia) during a 30 min period after subcutaneous administration using photocell motility meters at dose of 12.5 (uM /kg); format: functional; summary of the method: as §4

D(2) dopamine receptor, sequence (P61169 whole entry): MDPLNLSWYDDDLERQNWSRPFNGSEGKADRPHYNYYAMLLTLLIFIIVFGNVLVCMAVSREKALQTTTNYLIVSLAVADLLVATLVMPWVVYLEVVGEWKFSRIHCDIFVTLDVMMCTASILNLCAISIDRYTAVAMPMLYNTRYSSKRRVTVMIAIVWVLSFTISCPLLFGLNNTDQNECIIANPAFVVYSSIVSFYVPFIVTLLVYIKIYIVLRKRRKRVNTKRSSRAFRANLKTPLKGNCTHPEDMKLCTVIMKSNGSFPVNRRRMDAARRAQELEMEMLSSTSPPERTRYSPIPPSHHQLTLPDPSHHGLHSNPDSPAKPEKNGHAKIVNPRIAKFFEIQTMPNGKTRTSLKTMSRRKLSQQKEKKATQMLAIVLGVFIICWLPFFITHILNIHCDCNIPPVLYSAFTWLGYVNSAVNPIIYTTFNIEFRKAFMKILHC

| SMILES | Ki (D(2) dopamine receptor) | Ki [1] | Metabolic stability (Rattus norvegicus [4]) | other results |
| --- | --- | --- | --- | --- |
| ClCCCN1CC[C@H]2c3c(Br)cccc3CC[C@H]21 | 73 nM | 12 nM |  |  |
| FCCCN1CC[C@H]2c3c(Br)cccc3CC[C@H]21 | 47 nM | 4.7 nM |  |  |
| C=CCN1CC[C@H]2c3c(cccc3C(N)=O)CC[C@H]21 | > 1000 nM | 1.5 nM | 1 | ED50 (Rattus norvegicus [2]): inactive; ED50 (Rattus norvegicus [3]): inactive; ED50 (Rattus norvegicus [5]): 0.04 µmol/kg; Locomotor activity (Rattus norvegicus [6]): 215 |
| CCCNC(=O)c1cccc2c1[C@@H]1CCN(CCC)[C@@H]1CC2 | > 1000 nM | 52 nM |  | Locomotor activity (Rattus norvegicus [7]): 58; ED50 (Rattus norvegicus [8]): inactive; ED50 (Rattus norvegicus [9]): inactive; ED50 (Rattus norvegicus [10]): 4 µmol/kg |
| C=CCN1CC[C@H]2c3c(Br)cccc3CC[C@H]21 | 3.2 nM | 1 nM |  |  |
| C=CCCN1CC[C@H]2c3c(Br)cccc3CC[C@H]21 | 55 nM | 34 nM |  |  |
| CC(C)=CCN1CC[C@H]2c3c(cccc3C(N)=O)CC[C@H]21 | > 1000 nM | 271 nM |  | Metabolic stability (Rattus norvegicus [11]): 0 |
| CCCCN1CC[C@H]2c3c(cccc3C(N)=O)CC[C@H]21 | > 1000 nM | 83 nM | 0.3 |  |
| CCCN1CC[C@H]2c3c(cccc3C(=O)C(C)C)CC[C@H]21 | 62 nM | 1.2 nM | 0.8 | Locomotor activity (Rattus norvegicus [12]): 450; ED50 (Rattus norvegicus [13]): inactive; ED50 (Rattus norvegicus [14]): inactive; ED50 (Rattus norvegicus [10]): 0.025 µmol/kg |
| NC(=O)c1cccc2c1[C@@H]1CCN(CCCCl)[C@@H]1CC2 | > 1000 nM | 15 nM |  | Metabolic stability (Rattus norvegicus [15]): 0.22 |
| CN1CC[C@H]2c3c(Br)cccc3CC[C@H]21 | 41 nM | 24 nM |  |  |
| CCCN1CC[C@H]2c3c(cccc3C(C)=O)CC[C@H]21 | 91 nM | 0.4 nM | 0.13 | ED50 (Rattus norvegicus [16]): inactive; ED50 (Rattus norvegicus [17]): inactive; Locomotor activity (Rattus norvegicus [18]): 115; ED50 (Rattus norvegicus [10]): 0.0125 µmol/kg |
| CCN1CC[C@H]2c3c(cccc3C(N)=O)CC[C@H]21 | > 1000 nM | 23 nM | 1.5 | Locomotor activity (Rattus norvegicus [19]): 13; ED50 (Rattus norvegicus [20]): inactive; ED50 (Rattus norvegicus [10]): 2 µmol/kg; ED50 (Rattus norvegicus [21]): inactive |
| CCCN1CC[C@H]2c3c(cccc3C(N)=O)CC[C@H]21 | > 1630 nM | 1.9 nM | 1 | Locomotor activity (Rattus norvegicus [22]): 249; ED50 (Rattus norvegicus [8]): inactive; ED50 (Rattus norvegicus [5]): 0.28 µmol/kg; ED50 (Rattus norvegicus [9]): inactive |
| CC(C)=CCN1CC[C@H]2c3c(Br)cccc3CC[C@H]21 | 18 nM | 266 nM |  | Metabolic stability (Rattus norvegicus [15]): 0.21 |
